# In ChEMBL document CHEMBL1144702, “Synthesis and structure-activity relationship studies on tryprostatin A, an inhibitor of breast cancer resistance protein” (Bioorg Med Chem, 2008):
# Activity calls are given as the source filed them. The rule behind the calls is not given here.
# How the values were obtained:
# [1] = system: CCRF-CEM; experiment: Cytotoxicity against human CCRF-CEM cells; format: functional
# [2] = system: DU-145; experiment: Cytotoxicity against human DU145 cells; format: functional
# [3] = Cytotoxicity against human HL60 (TB) cells; format: functional; details: HL-60
# [4] = system: HT-29; experiment: Cytotoxicity against human HT29 cells; format: functional
# [5] = system: COLO 205; experiment: Cytotoxicity against human COLO205 cells; format: functional
# [6] = system: LOX IMVI; experiment: Cytotoxicity against human LOX IMVI cells; format: functional
# [7] = Cytotoxicity against human […]; format: functional
# [8] = system: PC-3; experiment: Cytotoxicity against human PC3 cells at 100 uM after 72 hrs by Cell Titer 96 Aqueous Non-Radioactive assay; format: functional; details: PC-3, 72 h, read-out: Inhibition
# Summary of the method: (§1)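 MCF7, NCI-H520 or PC-3 cells (RPMI-1640, 10% FBS) plated 1 × 10^4/well, 24 h at 37 °C, exposed 72 h to drug at 10 or 100 μM in DMSO or EtOH vehicle (controls usually 0.2%). Survival by MTS/PMS formazan absorbance at 490 nm, plate blank subtracted, as percent of vehicle wells; quadruplicate; etoposide or m-AMSA positive controls.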
# [9] = Cytotoxicity against human H520 cells at 100 uM after 72 hrs by Cell Titer 96 Aqueous Non-Radioactive assay; format: functional; details: NCI-H520, 72 h, read-out: Inhibition; summary of the method: as §1
# [10] = system: MCF7; experiment: Cytotoxicity against human MCF7 cells at 10 uM after 72 hrs by Cell Titer 96 Aqueous Non-Radioactive assay; format: functional; details: MCF7, 72 h, read-out: Inhibition; summary of the method: as §1
# [11] = Inhibition of tubulin polymerization in presence of microtubule-associated proteins at 60 uM
# Summary of the method: (§2)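 Tubulin containing MAPs in PME buffer (100 mM PIPES pH 6.9, 2 mM EGTA, 1 mM MgSO4) with GTP and drug in DMSO, tubulin added last; 37 °C, absorbance change at 351 nm over 10 min. Drug concentration varied across runs for delta absorbance versus concentration curves; colchicine standard curves made for each tubulin batch.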
# [12] = Cytotoxicity against human H520 cells at 10 uM after 72 hrs by Cell Titer 96 Aqueous Non-Radioactive assay; format: functional; details: NCI-H520, 72 h, read-out: Inhibition; summary of the method: as §1
# [13] = system: BT-549; experiment: Cytotoxicity against human BT549 cells; format: functional
# [14] = system: PC-3; experiment: Cytotoxicity against human PC3 cells after 72 hrs by Cell Titer 96 Aqueous Non-Radioactive assay; format: functional; details: PC-3, 72 h
# Summary of the method: (§3)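 MCF7, NCI-H520 and PC-3 cells in RPMI-1640 + 10% FBS, 2 mM L-glutamine, 0.1 mM non-essential amino acids; 1 × 10^4 cells/well, 24 h at 37 °C, then drug in DMSO or EtOH (<1%) for 72 h. Cells under 50% survival at 100 μM retested over further concentrations for GI50. MTS/PMS read at 490 nm, blank subtracted, versus vehicle wells; quadruplicate or more.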
# [15] = system: MCF7; experiment: Cytotoxicity against human MCF7 cells at 100 uM after 72 hrs by Cell Titer 96 Aqueous Non-Radioactive assay; format: functional; details: MCF7, 72 h, read-out: Inhibition; summary of the method: as §1
# [16] = system: RPMI-8226; experiment: Cytotoxicity against human RPMI8226 cells; format: functional
# [17] = system: IGROV-1; experiment: Cytotoxicity against human IGROV1 cells; format: functional
# [18] = system: UO-31; experiment: Cytotoxicity against human UO31 cells; format: functional
# [19] = system: EKVX; experiment: Cytotoxicity against human EKVX cells; format: functional
# [20] = system: SR; experiment: Cytotoxicity against human SR cells; format: functional
# [21] = system: MCF7; experiment: Cytotoxicity against human MCF7 cells after 72 hrs by Cell Titer 96 Aqueous Non-Radioactive assay; format: functional; details: MCF7, 72 h; summary of the method: as §3
# [22] = system: MOLT-4; experiment: Cytotoxicity against human MOLT4 cells; format: functional
# [23] = system: PC-3; experiment: Cytotoxicity against human PC3 cells at 10 uM after 72 hrs by Cell Titer 96 Aqueous Non-Radioactive assay; format: functional; details: PC-3, 72 h, read-out: Inhibition; summary of the method: as §1
# [24] = system: OVCAR-3; experiment: Cytotoxicity against human OVCAR-3 cells; format: functional
# [25] = system: HOP-92; experiment: Cytotoxicity against human HOP92 cells; format: functional
# [26] = system: K562; experiment: Cytotoxicity against human K562 cells; format: functional
# [27] = Cell cycle arrest in mouse tsFT210 cells assessed as accumulation at M phase at 30 uM after 18 hrs by flow cytometry; format: functional, cell-based
# Summary of the method: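 Murine temperature-sensitive cdc2 mutant tsFT210 cells (from FM3A), kept in RPMI 1640 + 10% FCS at permissive 32 °C; seeded 1x10^5 cells/mL, preincubated 1 h at 32 °C, compound added, 18 h at 32 °C. Microscopy, then propidium iodide (50 μg/mL, 0.1% sodium citrate, 0.2% NP-40) flow cytometry for DNA content; Carnoy-fixed nuclei stained with Hoechst 33258.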
# [28] = Inhibition of tubulin polymerization in presence of microtubule-associated proteins; summary of the method: as §2
# [29] = Antiproliferative activity against mouse tsFT210 cells after 48 hrs by WST-8 assay; format: functional, cell-based; details: tsFT210, 48 h
# Summary of the method: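 tsFT210 cells (temperature-sensitive cdc2 mutant from mouse mammary carcinoma FM3A), kept in RPMI 1640 with 10% fetal calf serum at 32 °C; exponentially growing cells exposed to compound at 32 °C for 48 h, then WST-8 added for 4 h at 37 °C; absorbance at 450 nm read to estimate cell number; IC50 reported.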
# [30] = target: DNA topoisomerase 2-alpha (Homo sapiens) (UniProt P11388); experiment: Inhibition of topoisomerase 2 assessed as relaxation of supercoiled DNA at 100 uM
# DNA topoisomerase 2-alpha (Homo sapiens), sequence (P11388 whole entry): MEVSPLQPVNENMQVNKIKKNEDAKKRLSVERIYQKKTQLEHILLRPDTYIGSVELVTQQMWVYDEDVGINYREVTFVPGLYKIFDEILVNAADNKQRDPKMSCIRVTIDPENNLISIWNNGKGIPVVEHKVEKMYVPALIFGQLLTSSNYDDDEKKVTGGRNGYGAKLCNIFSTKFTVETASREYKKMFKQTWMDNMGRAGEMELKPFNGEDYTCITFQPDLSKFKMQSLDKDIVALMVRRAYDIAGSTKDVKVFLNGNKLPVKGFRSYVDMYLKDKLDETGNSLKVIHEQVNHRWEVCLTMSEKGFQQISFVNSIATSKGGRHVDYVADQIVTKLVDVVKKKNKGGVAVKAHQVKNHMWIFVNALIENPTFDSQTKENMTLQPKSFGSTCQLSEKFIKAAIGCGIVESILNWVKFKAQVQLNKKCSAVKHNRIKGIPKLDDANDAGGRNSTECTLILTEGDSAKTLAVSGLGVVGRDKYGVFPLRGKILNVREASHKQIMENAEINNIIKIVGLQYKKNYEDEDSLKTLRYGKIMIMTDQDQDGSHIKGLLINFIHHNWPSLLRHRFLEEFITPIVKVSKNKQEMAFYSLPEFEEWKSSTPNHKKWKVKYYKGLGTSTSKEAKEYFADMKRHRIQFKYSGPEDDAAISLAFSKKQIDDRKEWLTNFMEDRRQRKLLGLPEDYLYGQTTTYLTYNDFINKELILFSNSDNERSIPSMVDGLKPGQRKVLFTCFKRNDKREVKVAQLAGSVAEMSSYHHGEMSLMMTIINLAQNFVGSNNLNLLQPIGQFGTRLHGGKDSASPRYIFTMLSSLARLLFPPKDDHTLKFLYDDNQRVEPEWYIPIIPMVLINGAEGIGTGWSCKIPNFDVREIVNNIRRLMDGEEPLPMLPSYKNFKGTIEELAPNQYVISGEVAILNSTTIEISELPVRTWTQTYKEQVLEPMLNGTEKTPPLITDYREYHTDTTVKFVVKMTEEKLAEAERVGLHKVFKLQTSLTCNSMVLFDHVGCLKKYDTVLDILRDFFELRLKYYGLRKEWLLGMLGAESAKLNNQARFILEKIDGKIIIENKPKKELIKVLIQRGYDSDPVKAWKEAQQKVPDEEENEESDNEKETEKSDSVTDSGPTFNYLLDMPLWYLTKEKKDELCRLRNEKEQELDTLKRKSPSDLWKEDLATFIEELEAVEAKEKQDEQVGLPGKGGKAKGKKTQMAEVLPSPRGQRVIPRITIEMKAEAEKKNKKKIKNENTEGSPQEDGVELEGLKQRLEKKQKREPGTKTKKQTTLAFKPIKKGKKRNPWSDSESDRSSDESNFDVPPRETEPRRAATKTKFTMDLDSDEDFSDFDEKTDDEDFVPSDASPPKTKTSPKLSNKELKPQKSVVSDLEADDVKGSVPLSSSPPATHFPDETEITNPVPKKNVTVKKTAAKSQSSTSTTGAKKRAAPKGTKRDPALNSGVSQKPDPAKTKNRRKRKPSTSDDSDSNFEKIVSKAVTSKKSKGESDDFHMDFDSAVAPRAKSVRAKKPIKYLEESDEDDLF
# [31] = Cytotoxicity against human H520 cells after 72 hrs by Cell Titer 96 Aqueous Non-Radioactive assay; format: functional; details: NCI-H520, 72 h; summary of the method: as §3
# [32] = Cell cycle arrest in mouse tsFT210 cells assessed as accumulation at M phase at 100 uM after 18 hrs by flow cytometry; format: functional, cell-based
# Summary of the method: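 Synchronous-culture assay: tsFT210 cells seeded at 1x10^5 cells/mL, preincubated 1 h at 32 °C, then incubated with compound 18 h at 32 °C; morphology checked by microscopy; DNA content by flow cytometry after staining with 50 μg/mL propidium iodide, 0.1% sodium citrate, 0.2% NP-40; nuclei/chromosomes stained with Hoechst 33258 after KCl swelling and Carnoy fixation.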
SMILES,GI50 [1] [µM],GI50 [2] [µM],GI50 [3] [µM],GI50 [5] [µM],GI50 [6] [µM],GI50 [7] [µM],percent cell survival at 100 µM [8] [%],cell survival (% of vehicle control) at 100 µM [9] [%],cell survival (% of vehicle control) at 10 µM [10] [%],percent cell survival relative to vehicle at 10 µM [12] [%],GI50 [13] [µM],GI50 [14] [µM],cell survival (% of vehicle control) at 100 µM [15] [%],GI50 [16] [µM],GI50 [17] [µM],GI50 [18] [µM],GI50 [19] [µM],GI50 [20] [µM],GI50 [21] [µM],percent cell survival relative to vehicle control at 10 µM [23] [%],other results
COc1ccc2c(C[C@@H]3NC(=O)[C@H]4CCCN4C3=O)c(CC=C(C)C)[nH]c2c1,99.4,> 100,> 100,> 100,> 100,> 100,> 100,98.5,> 100,99.3,> 100,> 100,99,92,50,> 100,> 100,76.9,> 100,> 100,GI50 [4]: 40.3 µM; inhibition [11]: < 2%; GI50 [22]: > 100 µM; GI50 [24]: 85.5 µM; GI50 [25]: 16.8 µM; GI50 [26]: > 100 µM
COc1ccc2c(C[C@@H]3NC(=O)[C@@H]4CCCN4C3=O)c(CC=C(C)C)[nH]c2c1 [TRYPROSTATIN A],> 100,> 100,11.3,> 100,> 100,> 100,95.6,79.4,> 100,80.1,79.7,94,95,37.1,90.5,> 100,> 100,5.68,> 100,99.2,Activity [27]: Active; IC50 [28]: 250 µM; IC50 [29]: 68 µM; GI50 [24]: > 100 µM; GI50 [25]: 21.2 µM; GI50 [26]: 2.73 µM
CC(C)=CCc1[nH]c2ccccc2c1C[C@H]1NC(=O)[C@H]2CCCN2C1=O,25.1,> 50,29,21.2,> 50,11.9,78.9,99.8,> 100,> 100,7.21,21.2,> 100,12.9,16,12.6,39.4,12.1,40,95.8,GI50 [4]: 37.5 µM; IC50 [28]: > 700 µM; GI50 [22]: 21 µM; Activity [30]: inactive; GI50 [24]: 38.2 µM; GI50 [26]: 25.8 µM
COc1cc([C@@H]2c3cc4c(cc3[C@@H](O[C@@H]3O[C@@H]5CO[C@@H](C)O[C@H]5[C@H](O)[C@H]3O)[C@H]3COC(=O)[C@H]23)OCO4)cc(OC)c1O [ETOPOSIDE],–,–,–,–,–,–,–,–,–,–,–,11.1,–,–,–,–,–,–,55.6,–,GI50 [31]: 8.7 µM
COc1ccc2c(C[C@@H]3NC(=O)[C@H](Cc4ccccc4)NC3=O)c[nH]c2c1,–,–,–,–,–,–,–,–,–,–,–,–,–,–,–,–,–,–,–,–,Activity [32]: Active; IC50 [29]: 100 µM
COc1ccc2c(C[C@H]3NC(=O)[C@H]4CCCN4C3=O)c(CC=C(C)C)[nH]c2c1,> 25,> 25,> 25,> 25,> 25,> 25,83.7,75.2,> 100,81.7,> 25,> 25,> 100,> 25,> 25,> 25,> 25,> 25,> 25,> 100,IC50 [28]: > 700 µM; GI50 [22]: > 25 µM; Activity [30]: inactive; GI50 [24]: > 25 µM; GI50 [25]: 23.1 µM; GI50 [26]: > 25 µM
CC(C)=CCc1[nH]c2ccccc2c1C[C@@H]1NC(=O)[C@H]2CCCN2C1=O,3.22,14,22.4,17.7,9.23,14.9,0.2,0.1,73.6,88.3,13.2,–,0,5.54,11.5,14.7,6.9,9.46,–,59.3,GI50 [4]: 5.25 µM; inhibition [11]: < 2%; GI50 [31]: 11.9 µM; GI50 [22]: 5.96 µM; GI50 [24]: 9.69 µM; GI50 [25]: 1.7 µM; GI50 [26]: 20.1 µM
